Laboratory results from ChEMBL document CHEMBL1140919, “Structure-based drug design of novel Aurora kinase A inhibitors: structural basis for potency and specificity” (J Med Chem, 2009).

Assays:
Aurora kinase A = Aurora kinase A (Homo sapiens, UniProt O14965, T288D); test: Inhibition of Aurora kinase A T288D mutant expressed in Escherichia coli BL21 DE3
[1] = tested on: T1, Aurora kinase A (Homo sapiens), O14965 [T288D]; test: Inhibition of Aurora kinase A T288D mutant expressed in Escherichia coli BL21 DE3 at 10 uM
T1 sequence (whole entry): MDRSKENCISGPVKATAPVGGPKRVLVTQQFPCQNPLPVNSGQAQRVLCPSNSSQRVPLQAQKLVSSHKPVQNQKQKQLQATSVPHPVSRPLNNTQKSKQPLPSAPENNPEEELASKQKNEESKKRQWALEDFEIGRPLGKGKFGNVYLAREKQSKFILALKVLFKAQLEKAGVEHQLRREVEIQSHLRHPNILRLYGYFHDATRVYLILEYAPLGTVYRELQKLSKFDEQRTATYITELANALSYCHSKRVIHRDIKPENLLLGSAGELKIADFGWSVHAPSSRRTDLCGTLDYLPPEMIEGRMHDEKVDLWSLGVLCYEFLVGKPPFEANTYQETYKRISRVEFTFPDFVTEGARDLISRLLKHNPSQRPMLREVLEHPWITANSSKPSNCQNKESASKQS

[2] = molecular target: Aurora kinase A (Homo sapiens) (UniProt O14965); test: Inhibition of Aurora kinase A Thr288 autophosphorylation in human HCT116 cells by Western blot; format: cell-based; conditions: HCT-116
Chain of Aurora kinase A (Homo sapiens) (O14965 whole entry): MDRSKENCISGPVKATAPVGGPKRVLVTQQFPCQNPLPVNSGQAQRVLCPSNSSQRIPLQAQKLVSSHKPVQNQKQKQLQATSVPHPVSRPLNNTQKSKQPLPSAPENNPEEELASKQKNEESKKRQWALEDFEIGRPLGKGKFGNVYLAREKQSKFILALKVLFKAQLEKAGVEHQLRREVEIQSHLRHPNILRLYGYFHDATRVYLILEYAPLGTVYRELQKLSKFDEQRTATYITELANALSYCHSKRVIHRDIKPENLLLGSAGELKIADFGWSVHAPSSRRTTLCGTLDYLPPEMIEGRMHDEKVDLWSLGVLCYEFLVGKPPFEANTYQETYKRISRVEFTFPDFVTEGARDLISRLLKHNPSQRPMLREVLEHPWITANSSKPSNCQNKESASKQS
In short: (§1)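 HCT-116 cells, 4 × 10^5 per well, were seeded for 24 h and synchronized with 40 ng/mL nocodazole for 16 h. They were then exposed to compound at 0.625–40 µM for 2 h at 37 °C. Cells were lysed in SDS sample buffer (pH 6.8, 2% SDS) at 95 °C for 10 min, and 50 µg was run on SDS-PAGE. Blots were probed for phospho-Aurora A (Thr288) and phospho-histone H3 (Ser10) with HRP detection.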

[3] = molecular target: Aurora kinase B (Homo sapiens) (UniProt Q96GD4); test: Inhibition of Aurora kinase B in human HCT116 cells assessed as reduced phosphorylated histone H3 levels by Western blot; format: cell-based; conditions: HCT-116; in short: as §1
Chain of Aurora kinase B (Homo sapiens) (Q96GD4 whole entry): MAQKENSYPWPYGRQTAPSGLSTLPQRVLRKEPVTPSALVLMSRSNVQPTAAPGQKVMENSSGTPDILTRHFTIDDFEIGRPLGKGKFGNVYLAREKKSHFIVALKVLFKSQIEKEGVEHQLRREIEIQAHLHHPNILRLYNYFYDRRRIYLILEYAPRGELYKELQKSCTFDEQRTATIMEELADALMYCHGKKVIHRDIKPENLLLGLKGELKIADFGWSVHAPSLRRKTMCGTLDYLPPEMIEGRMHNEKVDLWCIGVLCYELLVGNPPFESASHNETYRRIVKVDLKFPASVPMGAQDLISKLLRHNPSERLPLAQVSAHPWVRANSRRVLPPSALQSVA

[4] = molecular target: Tyrosine-protein kinase ABL1 (Homo sapiens) (UniProt P00519); test: Inhibition of ABL1 at 1 uM relative to control
Chain of Tyrosine-protein kinase ABL1 (Homo sapiens) (P00519 whole entry): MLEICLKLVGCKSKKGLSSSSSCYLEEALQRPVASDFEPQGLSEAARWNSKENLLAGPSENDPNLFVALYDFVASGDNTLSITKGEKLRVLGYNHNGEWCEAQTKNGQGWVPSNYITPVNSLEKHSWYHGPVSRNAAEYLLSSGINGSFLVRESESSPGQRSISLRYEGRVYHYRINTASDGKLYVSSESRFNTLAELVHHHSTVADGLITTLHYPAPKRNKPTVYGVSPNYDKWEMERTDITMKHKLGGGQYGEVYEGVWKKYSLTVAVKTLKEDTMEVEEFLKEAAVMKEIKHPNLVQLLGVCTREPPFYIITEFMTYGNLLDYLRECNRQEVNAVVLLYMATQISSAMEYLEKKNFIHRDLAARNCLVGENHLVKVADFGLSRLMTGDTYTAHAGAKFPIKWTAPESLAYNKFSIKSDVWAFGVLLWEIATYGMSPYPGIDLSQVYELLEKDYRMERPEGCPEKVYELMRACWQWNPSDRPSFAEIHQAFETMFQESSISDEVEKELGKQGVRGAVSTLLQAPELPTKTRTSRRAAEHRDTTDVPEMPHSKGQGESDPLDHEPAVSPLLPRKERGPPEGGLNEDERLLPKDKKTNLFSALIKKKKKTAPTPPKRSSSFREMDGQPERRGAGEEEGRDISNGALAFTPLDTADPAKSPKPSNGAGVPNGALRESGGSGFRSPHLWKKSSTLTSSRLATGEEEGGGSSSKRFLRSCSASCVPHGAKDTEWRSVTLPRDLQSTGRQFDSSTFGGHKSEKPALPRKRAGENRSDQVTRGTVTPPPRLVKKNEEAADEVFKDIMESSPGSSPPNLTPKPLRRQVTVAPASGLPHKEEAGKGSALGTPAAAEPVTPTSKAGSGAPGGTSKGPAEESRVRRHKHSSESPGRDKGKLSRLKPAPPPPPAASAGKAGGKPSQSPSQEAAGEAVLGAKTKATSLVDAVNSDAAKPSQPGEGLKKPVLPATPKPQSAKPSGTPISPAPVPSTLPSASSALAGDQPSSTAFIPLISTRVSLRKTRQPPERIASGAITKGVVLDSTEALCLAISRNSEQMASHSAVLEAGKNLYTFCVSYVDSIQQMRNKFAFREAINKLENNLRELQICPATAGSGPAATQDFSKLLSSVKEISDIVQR

[5] = molecular target: RAC-alpha serine/threonine-protein kinase (Homo sapiens) (UniProt P31749); test: Inhibition of AKT1 at 1 uM relative to control
[6] = molecular target: ALK tyrosine kinase receptor (Homo sapiens) (UniProt Q9UM73); test: Inhibition of ALK at 1 uM relative to control
[7] = molecular target: 5'-AMP-activated protein kinase catalytic subunit alpha-1 (Homo sapiens) (UniProt Q13131); test: Inhibition of AMPK alpha-1/beta-1/gamma-1 at 1 uM relative to control
Chain of 5'-AMP-activated protein kinase catalytic subunit alpha-1 (Homo sapiens) (Q13131 whole entry, looked up): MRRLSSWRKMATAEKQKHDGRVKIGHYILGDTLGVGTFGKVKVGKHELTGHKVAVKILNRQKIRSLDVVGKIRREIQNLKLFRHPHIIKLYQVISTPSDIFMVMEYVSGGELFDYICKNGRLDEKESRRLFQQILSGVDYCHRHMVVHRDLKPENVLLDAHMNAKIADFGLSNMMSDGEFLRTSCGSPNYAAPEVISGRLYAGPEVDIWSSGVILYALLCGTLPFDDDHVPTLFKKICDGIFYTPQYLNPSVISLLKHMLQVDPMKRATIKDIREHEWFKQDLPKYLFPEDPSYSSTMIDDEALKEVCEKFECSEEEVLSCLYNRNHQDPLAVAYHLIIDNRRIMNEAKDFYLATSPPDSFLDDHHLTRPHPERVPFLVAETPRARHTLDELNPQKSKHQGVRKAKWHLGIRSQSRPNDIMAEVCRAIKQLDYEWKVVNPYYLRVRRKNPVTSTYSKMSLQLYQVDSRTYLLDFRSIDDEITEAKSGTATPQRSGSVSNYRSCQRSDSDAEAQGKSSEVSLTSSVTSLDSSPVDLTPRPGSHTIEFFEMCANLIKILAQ

[8] = molecular target: Aurora kinase A (Homo sapiens) (UniProt O14965); test: Inhibition of AURKA at 1 uM relative to control
[9] = molecular target: Aurora kinase B (Homo sapiens) (UniProt Q96GD4); test: Inhibition of AURKB at 1 uM relative to control
[10] = molecular target: Aurora kinase C (Homo sapiens) (UniProt Q9UQB9); test: Inhibition of AURKC at 1 uM relative to control
[11] = molecular target: Cyclin-dependent kinase 2 (Homo sapiens) (UniProt P24941); test: Inhibition of CDK2/Cyclin A at 1 uM relative to control
[12] = molecular target: Serine/threonine-protein kinase Chk1 (Homo sapiens) (UniProt O14757); test: Inhibition of CHK1 at 1 uM relative to control
[13] = molecular target: Epidermal growth factor receptor (Homo sapiens) (UniProt P00533); test: Inhibition of EGFR at 1 uM relative to control
[14] = molecular target: Ephrin type-A receptor 1 (Homo sapiens) (UniProt P21709); test: Inhibition of EPHA1 at 1 uM relative to control
[15] = molecular target: Receptor tyrosine-protein kinase erbB-2 (Homo sapiens) (UniProt P04626); test: Inhibition of ERBB2 at 1 uM relative to control
[16] = molecular target: Vascular endothelial growth factor receptor 1 (Homo sapiens) (UniProt P17948); test: Inhibition of FLT1 at 1 uM relative to control
[17] = molecular target: Receptor-type tyrosine-protein kinase FLT3 (Homo sapiens) (UniProt P36888); test: Inhibition of FLT3 at 1 uM relative to control
Chain of Receptor-type tyrosine-protein kinase FLT3 (Homo sapiens) (P36888 whole entry): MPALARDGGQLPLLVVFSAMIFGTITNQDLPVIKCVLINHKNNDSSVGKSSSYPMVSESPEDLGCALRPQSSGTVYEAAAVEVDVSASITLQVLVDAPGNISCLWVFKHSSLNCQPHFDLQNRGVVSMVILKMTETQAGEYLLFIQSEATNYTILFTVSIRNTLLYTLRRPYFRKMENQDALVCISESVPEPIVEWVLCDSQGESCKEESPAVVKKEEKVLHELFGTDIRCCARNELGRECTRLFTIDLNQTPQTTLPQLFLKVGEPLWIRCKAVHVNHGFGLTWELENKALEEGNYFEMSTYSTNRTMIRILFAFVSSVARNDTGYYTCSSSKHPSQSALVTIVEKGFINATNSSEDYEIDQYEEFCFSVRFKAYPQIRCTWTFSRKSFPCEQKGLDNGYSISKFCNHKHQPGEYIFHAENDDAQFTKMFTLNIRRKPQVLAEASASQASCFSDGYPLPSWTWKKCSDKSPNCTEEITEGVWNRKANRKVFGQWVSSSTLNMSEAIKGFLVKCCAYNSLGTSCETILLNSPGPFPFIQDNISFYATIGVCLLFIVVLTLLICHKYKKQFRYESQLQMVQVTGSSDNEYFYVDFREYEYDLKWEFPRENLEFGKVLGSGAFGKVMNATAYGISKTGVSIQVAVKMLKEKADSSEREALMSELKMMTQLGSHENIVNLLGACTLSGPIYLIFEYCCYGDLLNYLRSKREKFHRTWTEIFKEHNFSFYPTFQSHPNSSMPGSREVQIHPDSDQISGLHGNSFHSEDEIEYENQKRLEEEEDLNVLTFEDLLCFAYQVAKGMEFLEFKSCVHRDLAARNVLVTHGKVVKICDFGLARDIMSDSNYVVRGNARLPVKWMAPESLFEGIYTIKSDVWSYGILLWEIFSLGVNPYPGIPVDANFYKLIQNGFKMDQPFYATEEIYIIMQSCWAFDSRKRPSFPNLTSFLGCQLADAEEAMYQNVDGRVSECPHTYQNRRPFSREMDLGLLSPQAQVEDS

[18] = molecular target: Serine/threonine-protein kinase mTOR (Homo sapiens) (UniProt P42345); test: Inhibition of FRAP1 at 1 uM relative to control
[19] = molecular target: Insulin-like growth factor 1 receptor (Homo sapiens) (UniProt P08069); test: Inhibition of IGF1R at 1 uM relative to control
[20] = molecular target: Inhibitor of nuclear factor kappa-B kinase subunit epsilon (Homo sapiens) (UniProt Q14164); test: Inhibition of IKK epsilon at 1 uM relative to control
[21] = molecular target: Tyrosine-protein kinase JAK2 (Homo sapiens) (UniProt O60674); test: Inhibition of JAK2 at 1 uM relative to control
[22] = molecular target: Mast/stem cell growth factor receptor Kit (Homo sapiens) (UniProt P10721); test: Inhibition of KIT at 1 uM relative to control
[23] = molecular target: Mitogen-activated protein kinase 14 (Homo sapiens) (UniProt Q16539); test: Inhibition of MAPK14 at 1 uM relative to control
Chain of Mitogen-activated protein kinase 14 (Homo sapiens) (Q16539 whole entry): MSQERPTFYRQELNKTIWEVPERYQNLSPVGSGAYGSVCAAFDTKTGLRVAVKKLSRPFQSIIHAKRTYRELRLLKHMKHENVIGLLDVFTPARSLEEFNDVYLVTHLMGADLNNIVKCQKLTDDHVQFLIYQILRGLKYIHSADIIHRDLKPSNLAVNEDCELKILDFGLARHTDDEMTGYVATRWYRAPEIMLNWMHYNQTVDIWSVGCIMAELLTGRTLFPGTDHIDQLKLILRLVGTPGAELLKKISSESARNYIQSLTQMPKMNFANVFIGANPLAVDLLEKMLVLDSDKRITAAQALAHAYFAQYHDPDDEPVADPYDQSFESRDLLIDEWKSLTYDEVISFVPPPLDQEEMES

[24] = molecular target: Hepatocyte growth factor receptor (Homo sapiens) (UniProt P08581); test: Inhibition of cMET at 1 uM relative to control
[25] = molecular target: High affinity nerve growth factor receptor (Homo sapiens) (UniProt P04629); test: Inhibition of NTRK1 at 1 uM relative to control
[26] = molecular target: Serine/threonine-protein kinase PLK1 (Homo sapiens) (UniProt P53350); test: Inhibition of PLK1 at 1 uM relative to control
[27] = tested on: RAF proto-oncogene serine/threonine-protein kinase (Homo sapiens), P04049 [Y340D,Y341D]; test: Inhibition of cRaf Y340D/Y341D mutant at 1 uM relative to control
[28] = molecular target: Proto-oncogene tyrosine-protein kinase receptor Ret (Homo sapiens) (UniProt P07949); test: Inhibition of RET at 1 uM relative to control
[29] = molecular target: Proto-oncogene tyrosine-protein kinase Src (Homo sapiens) (UniProt P12931); test: Inhibition of SRC at 1 uM relative to control
Chain of Proto-oncogene tyrosine-protein kinase Src (Homo sapiens) (P12931 2-536 limits assumed): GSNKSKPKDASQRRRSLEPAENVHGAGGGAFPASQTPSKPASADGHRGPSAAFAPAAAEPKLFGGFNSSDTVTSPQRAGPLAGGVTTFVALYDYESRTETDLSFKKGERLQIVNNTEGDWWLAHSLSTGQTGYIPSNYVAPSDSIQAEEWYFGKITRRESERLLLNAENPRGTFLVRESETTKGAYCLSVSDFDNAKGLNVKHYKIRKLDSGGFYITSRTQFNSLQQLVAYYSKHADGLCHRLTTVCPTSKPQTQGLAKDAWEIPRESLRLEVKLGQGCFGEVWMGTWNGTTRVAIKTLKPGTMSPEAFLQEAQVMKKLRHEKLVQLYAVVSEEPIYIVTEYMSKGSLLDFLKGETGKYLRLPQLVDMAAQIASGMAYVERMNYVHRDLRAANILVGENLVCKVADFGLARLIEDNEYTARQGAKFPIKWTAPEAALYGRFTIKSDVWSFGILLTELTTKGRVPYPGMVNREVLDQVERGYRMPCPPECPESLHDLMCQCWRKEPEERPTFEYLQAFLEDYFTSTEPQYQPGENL

[30] = molecular target: Angiopoietin-1 receptor (Homo sapiens) (UniProt Q02763); test: Inhibition of TEK at 1 uM relative to control
[31] = molecular target: Phosphatidylinositol 4,5-bisphosphate 3-kinase catalytic subunit gamma isoform (Homo sapiens) (UniProt P48736); test: Inhibition of PIK3CG at 1 uM relative to control
[32] = molecular target: Glycogen synthase kinase-3 beta (Homo sapiens) (UniProt P49841); test: Inhibition of GSK3-beta at 1 uM relative to control
[33] = molecular target: 3-phosphoinositide-dependent protein kinase 1 (Homo sapiens) (UniProt O15530); test: Inhibition of PDK1 at 1 uM relative to control
Chain of 3-phosphoinositide-dependent protein kinase 1 (Homo sapiens) (O15530 whole entry, looked up): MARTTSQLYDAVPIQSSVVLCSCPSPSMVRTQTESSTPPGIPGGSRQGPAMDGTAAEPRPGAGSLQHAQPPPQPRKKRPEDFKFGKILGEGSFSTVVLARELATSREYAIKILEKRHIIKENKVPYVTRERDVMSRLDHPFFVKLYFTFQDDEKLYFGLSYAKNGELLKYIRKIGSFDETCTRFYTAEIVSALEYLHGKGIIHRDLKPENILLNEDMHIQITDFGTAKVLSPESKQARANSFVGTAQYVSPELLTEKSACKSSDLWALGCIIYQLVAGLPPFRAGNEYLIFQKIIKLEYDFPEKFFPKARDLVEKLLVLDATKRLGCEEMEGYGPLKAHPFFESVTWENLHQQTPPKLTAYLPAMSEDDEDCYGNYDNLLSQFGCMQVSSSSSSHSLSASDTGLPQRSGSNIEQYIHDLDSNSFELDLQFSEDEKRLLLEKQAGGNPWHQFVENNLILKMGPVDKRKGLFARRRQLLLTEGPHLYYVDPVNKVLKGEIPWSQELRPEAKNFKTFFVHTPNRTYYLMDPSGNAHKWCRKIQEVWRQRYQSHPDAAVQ

COc1ccc(/C=N/Nc2[nH]nc(C)c2C(=O)Nc2ccc(OC)c(OC)c2)cc1 showed an IC50 (Aurora kinase A) of 0.96 µM.
COc1ccc(/C=N/Nc2[nH]nc(C)c2C(=O)Nc2ccccc2)cc1 showed an IC50 (Aurora kinase A) of 0.804 µM.
Molecule COc1ccc(/C=N/Nc2[nH]nc(C)c2C(=O)NCCc2ccccc2)cc1 has an IC50 (Aurora kinase A) of 1.35 µM.
COc1ccc(/C=N/Nc2[nH]nc(C)c2C(=O)OCc2ccccc2)cc1 was tested, and the IC50 (Aurora kinase A) was 5.25 µM.
Work on COc1ccc(/C=N/Nc2[nH]nc(C)c2C(=O)N(C)c2ccccc2)cc1 yielded an IC50 (Aurora kinase A) greater than 50 µM.
COc1ccc(/C=N/Nc2[nH]nc(C)c2C(=O)Nc2ccccc2OC)cc1 was tested, and the IC50 (Aurora kinase A) was 1.09 µM.
COc1ccc(/C=N/Nc2[nH]nc(C)c2C(=O)N(C)Cc2ccccc2)cc1 gave an IC50 (Aurora kinase A) greater than 50 µM.
Work on COc1ccc(/C=N/Nc2[nH]nc(C)c2C(=O)Nc2cccc(OC)c2)cc1 yielded an IC50 (Aurora kinase A) of 0.449 µM.
Work on CCOC(=O)c1c(C)n[nH]c1N/N=C/Cc1ccccc1 yielded an inhibition [1] of 3.6%.
In the case of CCOC(=O)c1c(C)n[nH]c1N/N=C/c1ccccc1, the inhibition [1] is reported as 16.4%.
COc1ccc(/C=N/Nc2[nH]nc(C)c2C(=O)NCCc2c[nH]cn2)cc1 was tested, and the IC50 (Aurora kinase A) was 1.94 µM.
For COc1ccc(/C=N/Nc2[nH]nc(C)c2C(=O)NCCc2cccnc2)cc1, the IC50 (Aurora kinase A) was 1.48 µM.
COc1ccc(/C=N/Nc2[nH]nc(C)c2C(=O)Nc2cccc(NC(C)=O)c2)cc1 was tested, and the Activity [2] was “Dose-dependent effect”, the Activity [3] was “Dose-dependent effect” and the inhibition [4] was 17%. For the same molecule, the inhibition [5] was 13%, the inhibition [6] was 1% and the inhibition [7] was 31%. It also gave an inhibition [8] of 91%, an inhibition [9] of 36% and an inhibition [10] of 45%. For the same molecule, the inhibition [11] was 48%, the inhibition [12] was 21% and the inhibition [13] was 8%. The inhibition [14] was 51%, the inhibition [15] was 26% and the inhibition [16] was 27%. It also gave an inhibition [17] of 48%, an inhibition [18] of -6% and an inhibition [19] of 11%. For the same molecule, the inhibition [20] was -8%, the inhibition [21] was 56% and the inhibition [22] was 61%. The inhibition [23] was 19%, the inhibition [24] was 19% and the inhibition [25] was 66%. The inhibition [26] was 11%, the inhibition [27] was -1% and the inhibition [28] was 76%. For the same molecule, the inhibition [29] was 33%, the inhibition [30] was 4% and the inhibition [31] was -3%. For the same molecule, the inhibition [32] was 32% and the inhibition [33] was 17%.
COc1ccc(/C=N/Nc2[nH]nc(C)c2C(=O)Nc2ccc(NC(C)=O)cc2)cc1 was tested, and the IC50 (Aurora kinase A) was 0.719 µM.
Work on CCOC(=O)c1c(C)n[nH]c1N/N=C(\C)c1ccc(OC)cc1 yielded an inhibition [1] of 18.2%.
COc1ccc(/C=N/Nc2[nH]nc(C)c2C(=O)Nc2ccc(OC)cc2)cc1 gave an IC50 (Aurora kinase A) of 0.46 µM.
COc1ccc(/C=N/Nc2[nH]nc(C)c2C(=O)NCCCc2ccccc2)cc1 showed an IC50 (Aurora kinase A) of 1.94 µM.
Work on COc1ccc(/C=N/Nc2[nH]nc(C)c2C(=O)Nc2ccc(F)cc2)cc1 yielded an IC50 (Aurora kinase A) of 1.45 µM.
COc1ccc(/C=N/Nc2[nH]nc(C)c2C(=O)NCCc2ccc(OC)cc2)cc1 was tested, and the IC50 (Aurora kinase A) was 1.58 µM.
With CCOC(=O)c1c(C)n[nH]c1N/N=C/c1ccc(F)cc1 the inhibition [1] was 36.5%.
With CCOC(=O)c1c(C)n[nH]c1N/N=C/c1ccc2[nH]ccc2c1 the inhibition [1] was 50% and the IC50 (Aurora kinase A) was 11.5 µM.
In the case of COc1ccc(/C=N/Nc2[nH]nc(C)c2C(=O)NCCc2c[nH]c3ccccc23)cc1, the IC50 (Aurora kinase A) is reported as 1.07 µM.
In the case of COc1ccc(/C=N/Nc2[nH]nc(C)c2C(=O)NCCc2cccc(OC)c2)cc1, the IC50 (Aurora kinase A) is reported as 2.9 µM.
COc1ccc(/C=N/Nc2[nH]nc(C)c2C(=O)NCc2ccccc2)cc1 was tested, and the IC50 (Aurora kinase A) was 1.58 µM.
With CCOC(=O)c1c(C)n[nH]c1N/N=C/c1ccc(N2CCN(C)CC2)cc1 the inhibition [1] was 41%.
CCOC(=O)c1c(C)n[nH]c1N/N=C/c1ccc(-c2ccccc2)cc1 showed an inhibition [1] of 27.5%.
Molecule COc1ccc(/C=N/Nc2[nH]nc(C)c2C(=O)NCc2cccc(NC(C)=O)c2)cc1 has an IC50 (Aurora kinase A) of 1.75 µM.
COc1ccc(/C=N/Nc2[nH]nc(C)c2C(=O)Nc2ccc(N(C)C)cc2)cc1 was tested, and the IC50 (Aurora kinase A) was 1.57 µM.
In the case of COc1ccc(/C=N/Nc2[nH]nc(C)c2C(=O)NCc2ccc(OC)cc2)cc1, the IC50 (Aurora kinase A) is reported as 1.62 µM.
Molecule CCOC(=O)c1c(C)n[nH]c1N/N=C/c1cccc2[nH]ccc12 has an inhibition [1] of 50.3% and an IC50 (Aurora kinase A) of 13.7 µM.
Molecule COc1ccc(/C=N/Nc2[nH]nc(C)c2C(=O)NCc2cccc(OC)c2)cc1 has an IC50 (Aurora kinase A) of 0.838 µM.
CCOC(=O)c1c(C)n[nH]c1N/N=C/c1ccc(OC)cc1 showed an inhibition [1] of 33.9% and an IC50 (Aurora kinase A) of 15.1 µM.
